RAD54 inh: RAD54 (human) branch migration inhibition. Q92698. RAD54 Holliday junction branch migration, FAM/BHQ fluorescence. inhibition, % at 10.4 µM. 360,000 compounds, 0.14% hits. AID 602329;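 active = mean normalized replicate activity at least 40 and at least half of replicates scoring 40 or more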;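 also: 0% = median of neutral control wells and 100% = median of positive control wells; inhibitors cause a drop in the FAM fluorescence signal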
AF4-AF9 inh: blocks AF4 peptide binding to human AF9. P42568. AlphaScreen, biotin-AF4 peptide binding to FLAG-AF9. inhibition, % at 10 µM. 350,000 compounds, 0.47% hits;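 active = every replicate reaching a set inhibition limit, whatever the replicate mean, cut at about 25% in these data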;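 also: 0% = plate neutral control median and 100% = total signal loss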
Target sequence (P42568 whole entry, looked up): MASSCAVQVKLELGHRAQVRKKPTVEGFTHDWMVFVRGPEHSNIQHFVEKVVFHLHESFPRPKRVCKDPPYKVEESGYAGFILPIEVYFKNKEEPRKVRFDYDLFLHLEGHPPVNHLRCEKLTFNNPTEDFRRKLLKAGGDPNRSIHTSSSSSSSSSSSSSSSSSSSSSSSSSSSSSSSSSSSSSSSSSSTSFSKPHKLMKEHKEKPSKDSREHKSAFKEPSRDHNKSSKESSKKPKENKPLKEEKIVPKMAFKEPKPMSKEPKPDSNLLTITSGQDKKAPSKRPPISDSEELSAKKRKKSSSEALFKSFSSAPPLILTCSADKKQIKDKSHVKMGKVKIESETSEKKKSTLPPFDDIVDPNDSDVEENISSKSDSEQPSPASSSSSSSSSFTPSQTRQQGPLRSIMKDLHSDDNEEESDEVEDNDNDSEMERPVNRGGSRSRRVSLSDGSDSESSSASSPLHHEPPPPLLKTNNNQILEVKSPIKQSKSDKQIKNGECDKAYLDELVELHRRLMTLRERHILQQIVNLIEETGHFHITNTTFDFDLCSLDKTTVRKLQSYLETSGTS
GSIS activator: primary screen for activators of insulin secretion dependent on glucose, INS-1E cells, GLuc reporter luminescence. activation, % at 16.6 µM. 370,000 compounds, 0.61% hits. INS-1E GLuc reporter insulin secretion, 2-3 h;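 active = lowest replicate activation of at least 40%, so every replicate reaches that level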;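 also: 0% = median of neutral control wells and 100% = median of IBMX positive control wells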
E-selectin induc: E-selectin induction on HUVECs | activation, % at 7.58 µM | P16581 | 260,000 compounds, 0.37% hits | HUVEC E-selectin immunofluorescence imaging; normalized: neutral wells 0, TNF-alpha wells 100;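 active = mean E-selectin-positive cell signal at least 10% of the positive control, reached in at least 60% of replicates, without over 20% cell loss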
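System: HUVEC / Compound: single concentration / Signal: immunofluorescence imaging / Read-out: percent E-selectin-positive cells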
rRNA inh HTS: selective bacterial rRNA inhibition in E. coli; AID 720706; E. coli WT GFP vs humanized-ribosome RFP mutants, fluorescence, 24 h; active compounds read low; DMSO median 0, no signal -100; GFP signal change (wild-type ribosome), % (test concentration not listed); 350,000 compounds, 1.6% hits;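 active = significant combined selectivity score with lowered wild-type GFP, culture density cut under 30%, mutant RFP and density less affected; inactive = any of these conditions unmet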
RAD52 inh: inhibitors of human RAD52 DNA annealing; P43351; recombinant RAD52 DNA annealing, FRET fluorescence; inhibition, % at 18.7 µM; 360,000 compounds, 0.46% hits; AID 651710;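 active = every replicate showing at least 50% inhibition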
* hit, by the source's call; · = no result given. This is a sample that favours compounds with a hit; in the whole collection about 2.6% have one here.

SMILES	RAD54 inh	AF4-AF9 inh	GSIS activator	E-selectin induc	rRNA inh HTS	RAD52 inh
Cc1[nH]c(=O)c(C#N)cc1-c1ccncc1	-5	-3	32	58*	-2	-15
CC(=O)Nc1nc(C)c(-c2csc(Nc3cccc([N+](=O)[O-])c3)n2)s1	2	·	134*	·	·	·
Cc1ccc(-n2nnnc2-c2nc3ccccc3s2)cc1	·	·	30	·	·	·
COc1ccc2c3c(n(C)c2c1)[C@H](CO)NCC31CCN(Cc2ccc(-c3ccccn3)cc2)CC1	·	30*	19	-1	-7	82*
CC(C)NC(=O)NCC[C@H]1CC[C@@H](NC(=O)CN(C)C)[C@@H](CO)O1	-2	2	4	0	2	-5
COc1ccc(NS(=O)(=O)c2ccc(C)c(NC(=O)CN3C(=O)NC4(CCCC4)C3=O)c2)cc1	4	41*	-10	4	3	24
CO[C@H]1CN(C)C(=O)c2ccc(NC(=O)C3CCC3)cc2OC[C@@H](C)N(C(=O)CN(C)C)C[C@@H]1C	16	·	12	0	0	·
Cc1cccc(N=C2NC(=O)/C(=C/c3cccnc3)S2)c1	·	·	45*	0	7	-42
Cc1nnc(SCC(=O)NCc2ccccc2Cl)[nH]c1=O	-10	34*	-1	·	12	-8
O=C(CN1CCOCC1)N[C@@H]1CC[C@H](CCNC(=O)C2CCC2)O[C@@H]1CO	-2	0	3	0	3	-3
COc1cccc(CNC(=O)c2cccnc2Sc2ccc(C)cc2C)c1	4	-1	7	·	-31*	-10
Cc1cnc(C)c(N2CCN(Cc3nc(-c4ccc(C)o4)oc3C)CC2)n1	·	5	0	·	10	-21
COc1ccc(S(=O)(=O)N[C@@H]2CC[C@H](CCn3cc(-c4ccccc4F)nn3)O[C@H]2CO)cc1	2	-1	-9	0	-6	-5
O=C(C[C@H]1CC[C@H](NS(=O)(=O)c2ccccc2)[C@@H](CO)O1)N1CCc2ccccc2C1	6	-1	11	0	3	12
Cc1c(CN(C)C)c2c(n1Cc1ccccc1)C(=O)c1ccc(Br)cc1-2	20	·	·	·	·	·
CCN1C(=O)[C@H]2[C@@H](c3ccc(C)cc3)N[C@]3(CCCN(Cc4ccc(Cl)cc4)C3=O)[C@H]2C1=O	·	-2	-36	1	-20*	4
C=CCn1cccc(C(=O)Nc2ccc(OC)cc2)c1=O	·	-1	-3	·	-12	-12
C[C@@H]1CN([C@@H](C)CO)C(=O)c2c(c3ccccc3n2C)-c2ccccc2CO[C@H]1CN(C)Cc1cccc(F)c1	·	5	-35	-1	-4	5
CCOC(=O)c1oc2ccccc2c1NC(=O)COc1ccc(F)cc1	15	1	-1	·	13	-16
CCc1ccc(N(C2C=CS(=O)(=O)C2)S(=O)(=O)c2ccccc2)cc1 (stereo unspecified)	·	·	86*	·	·	·
O=C(c1ccc(F)cc1)N1CCCCN2[C@H](C1)[C@@H](c1ccc(/C=C/c3ccccc3)cc1)[C@@H]2CO	4	2	-1	0	-1	-28
O=C(NN=C1c2ccccc2-c2ccccc21)c1ccccc1	12	9	4	0	-32*	-15
C[C@@H]1CN([C@H](C)CO)C(=O)c2cc(NC(=O)NC3CCCCC3)ccc2O[C@@H](C)CCCCO[C@@H]1CN(C)C(=O)Cc1ccccc1	-8	·	-9	0	-2	·
CCOC(=O)Cc1csc(NC(=O)c2cccc([N+](=O)[O-])c2)n1	0	-3	179*	·	-2	-9
O=C(C[C@@H]1CC[C@@H]2[C@H](COC[C@H](O)CN2S(=O)(=O)c2ccccc2)O1)NCc1ccc(-c2ccccc2)cc1	-1	6	-6	0	-7	18
CCc1ccc(CN(C(=O)c2ccco2)C2CCS(=O)(=O)C2)cc1 (stereo unspecified)	-12	0	-17	·	0	-7
O=C(c1ccccn1)N1C[C@@H]2[C@H](c3ccccc31)[C@H](CO)N2C(=O)CC1CC1	5	0	3	0	2	-7

Screening data: PubChem, Broad Institute
